Measured values published in publication PMC7442746 (ACS chemical biology, 2020).

Key:
[1] = target: T1, recombinant human HDAC10 (TwinStrep-HDAC10 fusion protein) (Homo sapiens, UniProt Q969S8); assay: Differential scanning fluorimetry; type: binding; conditions: protein 3 μM, inhibitor 6 μM; for melting temperature (Tm) of TwinStrep-HDAC10 with inhibitor: Tm 65.90 °C with 0.6% DMSO, n = 2
T1 sequence (Q969S8 1-669): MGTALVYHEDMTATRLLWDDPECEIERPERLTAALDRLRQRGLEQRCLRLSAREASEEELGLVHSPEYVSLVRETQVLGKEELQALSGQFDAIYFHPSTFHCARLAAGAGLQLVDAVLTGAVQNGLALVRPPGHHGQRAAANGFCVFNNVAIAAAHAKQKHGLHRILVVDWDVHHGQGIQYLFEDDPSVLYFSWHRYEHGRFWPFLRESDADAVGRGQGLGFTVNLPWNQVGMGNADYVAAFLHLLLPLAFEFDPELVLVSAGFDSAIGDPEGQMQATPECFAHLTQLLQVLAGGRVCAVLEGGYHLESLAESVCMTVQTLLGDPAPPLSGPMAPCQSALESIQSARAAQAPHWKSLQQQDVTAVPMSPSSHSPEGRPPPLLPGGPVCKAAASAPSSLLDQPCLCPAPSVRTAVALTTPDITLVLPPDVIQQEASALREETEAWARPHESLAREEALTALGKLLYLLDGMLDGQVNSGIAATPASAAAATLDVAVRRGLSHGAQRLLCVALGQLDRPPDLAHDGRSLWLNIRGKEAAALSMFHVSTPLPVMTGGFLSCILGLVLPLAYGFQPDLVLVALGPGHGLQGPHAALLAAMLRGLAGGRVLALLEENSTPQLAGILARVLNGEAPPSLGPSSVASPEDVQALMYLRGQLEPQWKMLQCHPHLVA
Procedure, shortened: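 Nano-DSF on recombinant human HDAC10 with an N-terminal TwinStrep tag. Protein at 3 μM and test compound at 6 μM (protein:inhibitor 1:2). Controls were protein alone and protein with DMSO, each run once. Compound runs were done twice and Tm reported as the mean of the two. Thermal shift was taken as the Tm change from the DMSO control.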

[2] = test system: HDAC10 over HDAC6; conditions: cited from earlier work
[3] = test system: human HDAC10; conditions: oxa analogue weaker than Tubastatin A; cited from earlier work

melting temperature (Tm) of TwinStrep-HDAC10 with inhibitor [1] [°C] | thermal shift ([1]; relative to DMSO control) [°C] | SMILES | selectivity for inhibition of HDAC10 compared to HDAC6 [2] [fold] | difference in HDAC10 binding affinity between Tubastatin A and its oxa analogue [3] [fold]
72.94 ± 0.08 | – | CN1CCc2c(c3ccccc3n2Cc2ccc(C(=O)NO)cc2)C1 [Tubastatin A, reference compound] | ~8 | –
67.27 ± 0.01 | 1.37 | O=C(NO)c1ccc(Cn2c3c(c4ccccc42)COCC3)cc1 [oxa-Tubastatin A] | – | 52
